Source: ChEMBL document CHEMBL1130418, “Synthesis and evaluation of 6-(dibromomethyl)-5-nitropyrimidines as potential antitumor agents” (J Med Chem, 1997)

How the values were obtained:
[1] = organism: Mus musculus; test: The initial growth rate of cells in the presence at the screen concentration 100 mM in leukemic cells (L1210) of mice; format: functional
[2] = organism: Mus musculus; test: Concentration required to decrease the growth rate to 50% of control; cell proliferation was not slowed down at screen concentration 100 mM; format: functional, organism-based
Procedure, shortened: (§1)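 Antiproliferative assay in L1210 murine leukemia or H.Ep.2 human epidermoid carcinoma cells. Cells were counted over time with compound present. Growth rate is the slope of log cell number versus time as a percentage of the control slope. IC50 is the concentration that lowers the growth rate to 50% of control. Values are usually the mean of two concentration–response determinations.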

[3] = organism: Mus musculus; test: The concentration required to decrease the estimate of the minimum fraction of leukemic cells (L1210) of mice that survived treatment to 50%. * indicates cell proliferation was not slowed down at screen concentration 100 mM; format: functional, organism-based
Procedure, shortened: (§2)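 Surviving-fraction estimate in L1210 suspension cultures (Fischer's medium) counted daily over 3 days across compound concentrations. The exponential part of each growth curve was extrapolated back to zero time, and the intercept was expressed as a percentage of the initial cell number. The value is the concentration that lowers this minimum surviving fraction to 50%.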

[4] = system: HEp-2; test: The initial growth rate of cells in the presence at the screen concentration 100 mM in human epidermoid carcinoma cells (H.Ep.2); format: functional
Procedure, shortened: (§3)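 H.Ep.2 monolayers were seeded at 2×10^4 cells per flask and switched after 1 day to medium containing compound at the single screen concentration. Duplicate flasks were counted on days 1, 2 and 4. The initial slope of log cell number versus time is given as a percentage of the untreated control slope.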

[5] = organism: Mus musculus; test: Concentration required to decrease the growth rate to 50% of control; format: functional, organism-based; procedure, shortened: as §1
[6] = organism: Mus musculus; test: The concentration required to decrease the estimate of the minimum fraction of leukemic cells (L1210) of mice that survived treatment to 50%; format: functional, organism-based; procedure, shortened: as §2
[7] = system: HEp-2; test: Concentration required to decrease the growth rate to 50% of control on H.Ep.2 cells.; format: functional, cell-based; conditions: Homo sapiens
[8] = system: HEp-2; test: The concentration required to decrease the estimate of the minimum fraction of human epidermoid carcinoma cells that survived treatment to 50% (H.Ep.2); format: functional, cell-based
Procedure, shortened: (§4)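 Surviving fraction in H.Ep.2 monolayers exposed to compound from day 1 after seeding, with duplicate flasks counted on days 1, 2 and 4. The exponential growth curve was back-extrapolated to zero time, and the intercept was expressed as a percentage of initial cells. The value is the concentration that lowers this minimum surviving fraction to 50%.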

[9] = system: Mus musculus; test: Percent treated to untreated control was measured on Leukemia-bearing mice at the dose of 100 mg/kg; format: functional
Procedure, shortened: (§5)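 Mice were inoculated with P388 leukemia cells, and compound was injected once daily on days 1–5 after inoculation at doses of 200 down to 6.25 mg/kg/injection. T/C% is the life span of treated mice divided by that of untreated tumor-bearing control mice, ×100.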

[10] = system: Mus musculus; test: Percent treated to untreated control was measured on Leukemia-bearing mice at the dose of 25 mg/kg; format: functional
[11] = system: Mus musculus; test: Percent treated to untreated control was measured on Leukemia-bearing mice at the dose of 50 mg/kg; format: functional; procedure, shortened: as §5
[12] = organism: Mus musculus; test: The initial growth rate of cells in the presence at the screen concentration 10 mM in leukemic cells (L1210) of mice; format: functional
[13] = system: HEp-2; test: Concentration required to decrease the growth rate to 50% of control on H.Ep.2 cells; cell proliferation was not slowed at the screen concentration 100 mM; format: functional, cell-based, Homo sapiens
[14] = system: HEp-2; test: The concentration required to decrease the estimate of the minimum fraction of human epidermoid carcinoma cells that survived treatment to 50% (H.Ep.2); cell proliferation was not slowed down at screen concentration 100 mM; format: functional, cell-based; procedure, shortened: as §4
[15] = organism: Mus musculus; test: The concentration required to decrease the estimate of the minimum fraction of leukemic cells (L1210) of mice that survived treatment to 50%; cell proliferation was not slowed down at screen concentration 100 mM; format: functional; procedure, shortened: as §2
[16] = organism: Mus musculus; test: The concentration required to decrease the estimate of the minimum fraction of leukemic cells of mice that survived treatment to 50%; no evidence of surviving cell; format: functional, organism-based
Procedure, shortened: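 Minimum surviving fraction was estimated by back-extrapolating the exponential portion of treated-cell growth curves to zero time, as a percentage of the initial cell number. The value is the concentration that lowers this to 50%.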

[17] = organism: Mus musculus; test: The concentration required to decrease the estimate of the minimum fraction of leukemic cells of mice that survived treatment to 50% (L1210); no evidence of survivin cell
[18] = system: HEp-2; test: The initial growth rate of cells in the presence at the screen concentration 10 mM in human epidermoid carcinoma cells (H.Ep.2); format: functional; procedure, shortened: as §3
[19] = organism: Mus musculus; test: The concentration required to decrease the estimate of the minimum fraction of leukemic cells (L1210) of mice that survived treatment to 50%; no evidence of surviving cell; format: functional, organism-based; procedure, shortened: as §2
[20] = system: Mus musculus; test: Percent treated to untreated control was measured on Leukemia-bearing mice at the dose of 12.5 mg/kg; format: functional; procedure, shortened: as §5
[21] = system: Mus musculus; test: Percent treated to untreated control was measured on Leukemia-bearing mice at the dose of 6.25 mg/kg; format: functional; procedure, shortened: as §5
[22] = organism: Mus musculus; test: Concentration required to decrease the growth rate to 50% of control; cell proliferation was not slowed at the screen concentration 100 mM; format: functional, organism-based; procedure, shortened: as §1
[23] = organism: Mus musculus; test: The concentration required to decrease the estimate of the minimum fraction of leukemic cells (L1210) of mice that survived treatment to 50%; cell proliferation was not slowed at the screen concentration 100 mM; format: functional; procedure, shortened: as §2
[24] = system: HEp-2; test: The concentration required to decrease the estimate of the minimum fraction of human epidermoid carcinoma cells that survived treatment to 50% (H.Ep.2); cell proliferation was not slowed at the screen concentration 100 mM; format: functional, cell-based; procedure, shortened: as §4
[25] = organism: Mus musculus; test: Concentration required to decrease the growth rate to 50% of control; cell proliferation was not slowed down at screen concentration 10 mM; format: functional, organism-based; procedure, shortened: as §1
[26] = organism: Mus musculus; test: The concentration required to decrease the estimate of the minimum fraction of leukemic cells (L1210) of mice that survived treatment to 50%. * indicates cell proliferation was not slowed down at screen concentration 10 mM; format: functional; procedure, shortened: as §2
[27] = organism: Mus musculus; test: Concentration required to decrease the growth rate to 50% of control.; cell proliferation was not slowed down at screen concentration 10 mM; format: functional, organism-based; procedure, shortened: as §1

SMILES | Control [1] [%] | Control [4] [%] | IC50 [5] [nM] | IC50 [6] [nM] | other results
Cc1nc(Cl)nc(Cl)c1[N+](=O)[O-] | 104 | – | – | – | IC50 [2]: Cell proliferation not slowed; IC50 [3]: Cell proliferation not slowed
CCN(CC)c1nc(OC)nc(C(Br)Br)c1[N+](=O)[O-] | 0 | 0 | 5800 | 5600 | –
COc1nc(C(Br)Br)c([N+](=O)[O-])c(N2CCOCC2)n1 | 0 | 0 | 320 | 560 | IC50 [7]: 1600 nM; IC50 [8]: 2800 nM; T/C [9]: 87%; T/C [10]: 109%; T/C [11]: 101%
COc1nc(C(Br)Br)c([N+](=O)[O-])c(N2CCCC2)n1 | – | – | 900 | 1000 | Control [12]: 0%
COc1nc(CO)c([N+](=O)[O-])c(N2CCOCC2)n1 | 100 | 100 | – | – | IC50 [13]: Cell proliferation not slowed; IC50 [14]: Cell proliferation not slowed; IC50 [2]: Cell proliferation not slowed; IC50 [15]: Cell proliferation not slowed
CCOc1nc(OCC)c([N+](=O)[O-])c(C(Br)Br)n1 | 0 | – | 7200 | – | IC50 [16]: Not Active
CCOc1nc(C(Br)Br)c([N+](=O)[O-])c(N2CCOCC2)n1 | 13 | – | 3600 | – | IC50 [17]: Not Active
CNc1nc(OC)nc(C(Br)Br)c1[N+](=O)[O-] | 0 | 0 | 2300 | 2000 | –
COc1nc(C(Br)Br)c([N+](=O)[O-])c(N2CCCCC2)n1 | – | – | 540 | 1800 | Control [18]: 36%; Control [12]: 0%
COc1nc(N)c([N+](=O)[O-])c(C(Br)Br)n1 | 0 | 0 | 2000 | – | IC50 [7]: 1600 nM; IC50 [8]: 3300 nM; IC50 [19]: Not Active; T/C [20]: 100%; T/C [10]: 91%; T/C [21]: 104%
COc1nc(C)c([N+](=O)[O-])c(OC)n1 | 104 | 90 | – | – | IC50 [13]: Cell proliferation not slowed; IC50 [22]: Cell proliferation not slowed; IC50 [23]: Cell proliferation not slowed; IC50 [24]: Cell proliferation not slowed
COc1nc(OC)c([N+](=O)[O-])c(C(Br)Br)n1 | 0 | 0 | 1900 | – | IC50 [7]: 2500 nM; IC50 [8]: 2700 nM; IC50 [16]: Not Active
COc1nc(C=P(c2ccccc2)(c2ccccc2)c2ccccc2)c([N+](=O)[O-])c(OC)n1 | – | – | – | – | Control [12]: 93%; IC50 [25]: Cell proliferation not slowed; IC50 [26]: Cell proliferation not slowed
COc1nc(/C=C\N(C)C)c([N+](=O)[O-])c(OC)n1 | – | – | – | – | Control [12]: 87%; IC50 [27]: Cell proliferation not slowed; IC50 [26]: Cell proliferation not slowed
COc1nc(CBr)c([N+](=O)[O-])c(OC)n1 | 0 | 0 | 8000 | 25000 | –
COc1nc(C=O)c([N+](=O)[O-])c(N(C)C)n1 | 0 | – | 5900 | 12000 | –
CCCOc1nc(C(Br)Br)c([N+](=O)[O-])c(N2CCOCC2)n1 | – | – | 2300 | 6100 | Control [12]: 13%
